Screening results from PubChem.
Most compounds without a hit are left out; they make up all but 2.5% or so of the library.
SENP8 block-1: inhibitors of human SENP8 protease. Q96LD8. purified SENP8, Z-RLRGG-aminoluciferin cleavage, luminescence. inhibition, % at 10 µM. 330,000 compounds, 1.2% hits; in the data active = inhibition above about 50%
SENP7 inh: SENP7 protease inhibition; Q9BQF6; recombinant SENP7, Z-RLRGG-aminoluciferin luminescence, 40 min; inhibition, % at 5 µM; 330,000 compounds, 1.5% hits; AID 434973;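 active = inhibition above about 50% at the single test dose, limit read from the data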
SENP1 inh: blocks the human SENP1 SUMO protease catalytic domain; inhibition, % at 10 µM; 360,000 compounds, 0.21% hits; recombinant SENP1 catalytic domain, CyPet-SUMO1-YPet FRET cleavage; Q9P0U3; AID 624204;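 active = inhibition at least 30% at 10 µM, raw YFP signal under a set limit, fluorescence ratio 0.5 to 1.5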
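Test system: hSENP1 catalytic domain, recombinant; Amount: 20 pM final SENP1 enzyme; Medium: Tris pH 8 buffer plus EDTA, NaCl, BME, BSA, NP40, catalase; Schedule: 50 min enzyme reaction, room temperature, light-protected; Technique: FRET fluorescence in CFP and YFP emission channels; Controls: no-enzyme wells low, DMSO-plus-enzyme wells high control.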
SENP6 inh: SENP6 protease inhibition | Q9GZR1 | Recombinant SENP6 catalytic domain, aminoluciferin luminescence | inhibition, % at 10 µM | 330,000 compounds, 1.8% hits | AID 2599;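 active = inhibition above about 50% at the single tested dose, limit read from the data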
Target sequence (Q9GZR1 628-1112 limits assumed): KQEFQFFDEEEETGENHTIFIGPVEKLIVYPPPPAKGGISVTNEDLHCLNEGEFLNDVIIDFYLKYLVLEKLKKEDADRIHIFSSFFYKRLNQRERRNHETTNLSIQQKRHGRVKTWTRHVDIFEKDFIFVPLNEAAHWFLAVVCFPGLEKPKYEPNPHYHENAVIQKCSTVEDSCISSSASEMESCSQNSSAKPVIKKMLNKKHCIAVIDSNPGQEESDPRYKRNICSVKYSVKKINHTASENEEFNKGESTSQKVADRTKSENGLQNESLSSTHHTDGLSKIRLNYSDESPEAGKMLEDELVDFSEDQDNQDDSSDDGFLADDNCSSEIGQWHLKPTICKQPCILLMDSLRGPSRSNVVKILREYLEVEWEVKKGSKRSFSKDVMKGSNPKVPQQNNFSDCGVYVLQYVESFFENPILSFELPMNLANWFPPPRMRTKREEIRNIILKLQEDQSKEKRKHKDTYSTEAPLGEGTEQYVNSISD
SENP8 block-2: blocks human SENP8 cleavage of Nedd8 substrate. recombinant SENP8, Nedd8 substrate fluorescence. AID 602440. inhibition, % at 20 µM. 360,000 compounds, 0.64% hits. Q96LD8; in the data active = inhibition mostly above about 40%, no sharp cut-off; inactive = mostly below about 27%
SENP8 conf: confirmation of human SENP8 protease inhibitors; Recombinant SENP8, Z-RLRGG-aminoluciferin luminescence, 60 min; shares compounds with SENP7 inh; 6,200 compounds, 40% hits; inhibition, % at 12.5 µM; AID 488912;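 active = mean inhibition across replicates above about 50%, limit read from the data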
SENP6 conf: human SENP6 inhibition, confirmed | AID 488915 | 6,200 compounds, 58% hits | recombinant SENP6, Z-RLRGG-aminoluciferin luminescence | shares compounds with SENP7 inh | inhibition, % at 12.5 µM
SENP7 confirm: human SENP7 inhibition, confirmed; shares compounds with SENP7 inh; recombinant SENP7, Z-RLRGG-aminoluciferin luminescence, 40 min; inhibition, % at 12.5 µM; 6,200 compounds, 69% hits; AID 488917
Casp3 select: selectivity test for SENP inhibitors: human caspase-3 inhibition; shares compounds with SENP7 inh; purified caspase-3, Z-DEVD-aminoluciferin luminescence, 60 min; inhibition, % at 12.5 µM; 6,200 compounds, 60% hits; AID 488918;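 active = mean inhibition above about 50%, limit read from the data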
Target sequence (P42574 28-227 limits assumed): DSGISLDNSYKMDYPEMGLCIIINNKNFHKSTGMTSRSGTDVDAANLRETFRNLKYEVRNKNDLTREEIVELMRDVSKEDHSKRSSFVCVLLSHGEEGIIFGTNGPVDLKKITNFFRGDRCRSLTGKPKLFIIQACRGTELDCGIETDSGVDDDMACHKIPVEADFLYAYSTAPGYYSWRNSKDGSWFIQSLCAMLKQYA
Luc interf: luminescence interference (SENP counter-screen). shares compounds with SENP7 inh. Pre-incubated SENP8/Z-RLRGG-aminoluciferin, luciferase luminescence interference. inhibition, % at 12.5 µM. 6,200 compounds, 39% hits. AID 488919;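 active = mean inhibition above about 50% when retested at one dose, limit read from the data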
Of the large screens only hits and unclear results are named; the others gave an inactive call (follow-up assays come after a bar, where shown).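 Rule for the calls, unless noted: active = mean inhibition above about 50% in the one-dose retest (limit read from the data); inactive = the rest.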

COc1ccc(OC)c(N2C(=O)NC(=O)/C(=C/c3ccc([N+](=O)[O-])s3)C2=O)c1	SENP6 inh 55, SENP8 block-2 63 | SENP8 conf inactive | SENP6 conf inactive | SENP7 confirm inactive | Casp3 select inactive | Luc interf inactive
CN1CC[C@@]2(C)c3cc(O)ccc3N(C)C2O1 (stereo partly specified)	SENP6 inh 57 | SENP8 conf inactive | SENP6 conf 56 | SENP7 confirm inactive | Casp3 select inactive | Luc interf inactive
COc1ccc(Cn2c(N)c(C(=O)NCc3ccco3)c3nc4ccccc4nc32)cc1OC	SENP8 block-1 52, SENP6 inh 74 | SENP8 conf inactive | SENP6 conf inactive | SENP7 confirm inactive | Casp3 select inactive | Luc interf inactive
Cc1cc(N2C(=O)C3CCCN3C2c2ccccc2)no1 (stereo unspecified)	none
CCOC(=O)c1ccc(NC(=O)c2c(O)[nH]c(=O)[nH]c2=O)cc1	SENP8 block-1 66, SENP7 inh 72, SENP6 inh 83 | SENP8 conf inactive | SENP6 conf inactive | SENP7 confirm inactive | Casp3 select inactive | Luc interf inactive
CCOC(=O)c1cc2ccccc2n1C1CCN(Cc2ccccc2)CC1	none (no result: SENP8 block-1, SENP7 inh, SENP6 inh)
Cc1ccc(NC(=O)N2CC2)cc1NC(=O)N1CC1	none (no result: SENP8 block-1, SENP7 inh, SENP6 inh)
COCCNC(=O)c1c(NC(=O)c2ccc(Br)o2)n(Cc2ccccc2)c2nc3ccccc3nc12	SENP8 block-1 82, SENP6 inh 83 | SENP8 conf inactive | SENP6 conf inactive | SENP7 confirm inactive | Casp3 select inactive | Luc interf inactive
CC(C)(C)n1nnnc1C(c1ccccc1)N1CCC2(CC1)C(=O)NCN2c1ccccc1 (stereo unspecified)	none (no result: SENP8 block-1, SENP7 inh, SENP6 inh)
COC(=O)C1=C(c2ccc(F)cc2F)C[C@@H]2CC[C@H]1N2C(=O)NC(C)C	none
CC(C)CNC(=O)c1c(N)n(Cc2ccc3c(c2)OCO3)c2nc3ccccc3nc12	SENP8 block-1 91, SENP7 inh 73, SENP6 inh 91 | SENP8 conf inactive | SENP6 conf inactive | SENP7 confirm inactive | Casp3 select inactive | Luc interf inactive
c1ccc2c(NC3=NCCS3)cccc2c1	SENP8 block-1 88, SENP7 inh 61, SENP6 inh 76 | SENP8 conf inactive | SENP6 conf inactive | SENP7 confirm inactive | Casp3 select inactive | Luc interf inactive
CC(N)Cc1cn(Cc2ccccc2)c2ccccc12 (stereo unspecified)	none
COc1cc2c(cc1OC)-c1c(OC)c(OC)cc3c1[C@H](C2)N(C)CC3	SENP7 inh 52, SENP6 inh 83 | SENP8 conf inactive | SENP6 conf 66 | SENP7 confirm inactive | Casp3 select inactive | Luc interf inactive
CCOc1ccc(NC(=O)c2c(O)[nH]c(=O)[nH]c2=O)cc1	SENP8 block-1 59, SENP7 inh 80, SENP6 inh 74 | SENP8 conf 71 | SENP6 conf 59 | SENP7 confirm 95 | Casp3 select 84 | Luc interf inactive
CC(C)OCCCNC(=O)c1c(N)n(Cc2cccs2)c2nc3ccccc3nc12	SENP6 inh 64 | SENP8 conf inactive | SENP6 conf inactive | SENP7 confirm inactive | Casp3 select inactive | Luc interf inactive
Cc1ccccc1-n1c(O)c(/C=N/NC(=O)c2ccccc2O)c(=O)[nH]c1=S	none
NC(C(=O)O)c1cc(=O)[nH]o1 (stereo unspecified)	none
CCCCCn1c(NC(=O)c2ccco2)c(C(=O)OCC)c2nc3ccccc3nc21	SENP8 block-1 80, SENP6 inh 79 | SENP8 conf inactive | SENP6 conf inactive | SENP7 confirm inactive | Casp3 select inactive | Luc interf inactive
CCOC(=O)c1c(NS(=O)(=O)c2ccccc2)n(CCCOC)c2nc3ccccc3nc12	SENP8 block-1 91, SENP7 inh 95, SENP6 inh 95 | SENP8 conf inactive | SENP6 conf 58 | SENP7 confirm inactive | Casp3 select inactive | Luc interf inactive
COc1ccccc1N=Cc1c(O)n(C)c(=O)n(C)c1=O	SENP7 inh 56, SENP6 inh 63 | SENP8 conf inactive | SENP6 conf inactive | SENP7 confirm 73 | Casp3 select inactive | Luc interf 59
CC(C)CCn1c(N)c(C(=O)NCc2cccs2)c2nc3ccccc3nc21	SENP8 block-1 87, SENP7 inh 51, SENP6 inh 80 | SENP8 conf inactive | SENP6 conf inactive | SENP7 confirm inactive | Casp3 select inactive | Luc interf inactive
CCN(CC)C(=O)c1ccc(NC(=O)c2ccc(-n3cncn3)c([N+](=O)[O-])c2)cc1	none
Cc1ccc(NC(=O)c2snnc2C)cc1Cl	SENP7 inh 60, SENP6 inh 65 | SENP8 conf inactive | SENP6 conf inactive | SENP7 confirm 83 | Casp3 select 64 | Luc interf 61
CC(C)CCNC(=O)c1c(N)n(Cc2ccc3c(c2)OCO3)c2nc3ccccc3nc12	SENP8 block-1 82, SENP7 inh 58, SENP6 inh 72 | SENP8 conf inactive | SENP6 conf inactive | SENP7 confirm inactive | Casp3 select inactive | Luc interf inactive
Cc1ccc(S(=O)(=O)N(C)N=O)cc1	none
O=C(N/N=C/c1c(O)n(C2CC2)c(=S)[nH]c1=O)c1ccccc1O	SENP8 block-1 83, SENP7 inh 83, SENP6 inh 82 | SENP8 conf 88 | SENP6 conf 86 | SENP7 confirm 95 | Casp3 select 87 | Luc interf inactive
COCCCn1c(N)c(C(=O)OCCOC)c2nc3ccccc3nc21	SENP8 block-1 60, SENP7 inh 57, SENP6 inh 58 | SENP8 conf inactive | SENP6 conf inactive | SENP7 confirm inactive | Casp3 select inactive | Luc interf inactive
C=CCn1c(O)c(C=Nc2ccc(OC)cc2C)c(=O)[nH]c1=O	none
c1ccc(CCNCc2cccs2)cc1	none
CCCNC(=O)c1c(N)n(Cc2ccc3c(c2)OCO3)c2nc3ccccc3nc12	SENP8 block-1 53, SENP6 inh 54 | SENP8 conf inactive | SENP6 conf inactive | SENP7 confirm inactive | Casp3 select inactive | Luc interf inactive
COC(=O)C1=C(c2ccc(F)cc2F)C[C@@H]2CC[C@H]1N2C(=O)NCc1ccco1	none
COCCNC(=O)c1c(N)n(CCC(C)C)c2nc3ccccc3nc12	SENP8 block-1 81, SENP6 inh 86 | SENP8 conf inactive | SENP6 conf inactive | SENP7 confirm inactive | Casp3 select inactive | Luc interf inactive
